Test system: MS2 coat protein
Test: apparent Kd, MS2 coat protein; higher = weaker binding; RNA-MaP array; FMN 200 µM where present
Summary of the method: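 In 100 mM Tris-HCl pH 7.5, 80 mM KCl, 4 mM MgCl2, BSA, DTT, yeast tRNA and Tween-20, SNAP-549-labelled MS2 coat protein was titrated from 0.7 or 1.5 nM, doubling to 3 µM, over designs transcribed by stalled E. coli RNA polymerase on Illumina sequencing-chip clusters. This was done first without ligand, then with ligand held constant. After green signal was normalised to red-channel RNA signal and control-cluster median Fmax, the apparent Kd was taken as the median of filtered per-cluster binding-curve fits.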

[1] = designed as: OFF switch for flavin mononucleotide, no ligand
[2] = ligand present: flavin mononucleotide, designed as: OFF switch for flavin mononucleotide
[3] = designed as: ON switch for flavin mononucleotide, no ligand
[4] = ligand present: flavin mononucleotide, designed as: ON switch for flavin mononucleotide

| Sequence | apparent Kd [1] [nM] | apparent Kd [2] [nM] | apparent Kd [3] [nM] | apparent Kd [4] [nM] |
| --- | --- | --- | --- | --- |
| AGUCGGAGCAGAGGAUAUAUACAUGAGGAUCACCCAUGUAAAUGAAUGAGCUGGAAACAGCAUGUAUAGAAGGCUGCUCCGACA | 113 | 303 | – | – |
| AGUCGGAGCAGAGGAUAUUACAUGAGGAUCACCCAUGUAUAAAAUGGAAGCUGGAAACAGCAAUGUAAGAAGGCUGCUCCGACA | 64 | 296 | – | – |
| AGUGCCUCGAGAGGAUAUAACAUGAGGAUCACCCAUGUAACAGAGGUGGAAACACCUCUGAAAUGUUAGAAGGCUCGAGGCACA | 40.7 | 53.2 | – | – |
| AGUGUCAUCCAGAAGGAGAUGGACAUGAGGAUCACCCAUGUUCCAUGAUCUAGGAUAUGGAUGAUACAGCUACGUUUCGUAGCA | – | – | 4.61 | 4.73 |
| AGUGUCAUCGAGAAGGCCCUGACAUGAGGAUCACCCAUGUUGUUACAUGGGAGGAUAUCGAUGAUACAGCUACGUUUCGUAGCA | – | – | 12.8 | 5.05 |
| AGUGUCAUCGAGAAGGCCUCAACAUGAGGAUCACCCAUGUUGUUACAUGGGAGGAUAUCGAUGAUACAGCUACGUUUCGUAGCA | – | – | 1010 | 137 |
| AGUGUGUGGCAGGAUAUUCUGUUGGUUCGGGCAGAAGAAGGGUCUACAUGAGGAUCACCCAUGUAAGCGGUUGA | 205 | 486 | – | – |
| AGUUAGAUAGCGAUAUGAUCGAGAGAUCAUGUCGCUAAAUUUAGAAGGACAUGAGGAUCACCCAUGUAGGAUAUGGGAGUAGAA | – | – | 143 | 59.3 |
| AGUUCCUCCGCAGGAUAUGUGCUCUUUAUCACAUGAGGAUCACCCAUGUCAGCCGAAACGGCGAGACAGAAGGGUGGUGGUGCC | – | – | 213 | 169 |
| AGUUGACGAGAAGGAUAUCCGAACCUUUAAAGAGGAGAAGGUCUAUCAACAUGAGGAUCACCCAUGUACAUCGCUCGGGUGUCC | 82.2 | 306 | – | – |
| AGUUGUAAACAGAACAUGAGGAUCACCCAUGUGCUCUCGUGUAAGGAUAUACAUUCGUAUGGAAAGUAGAAGGUACUAAUUAUG | – | – | 78.4 | 78.7 |
| AUAAGCUCGUCAGGAUAUACGUCACUGCUUCGGCAGUGAGGUAAGAUCACAUGAGGAUCACCCAUGUAGAAGGGACGAGCUUAU | 5.65 | 14.4 | – | – |
| AUAAGUCGAGGAUAUACAAAAUGCUAGCGAAAGCUAGCAUAACAUGAGGAUCACCCAUGUAGAAGGCGACAAUA | 24.5 | 26.1 | – | – |
| AUAAUUUUAUAAUUCUAUAUAUUCAGAAGGCAUAACAUGAGGAUCACCCAUGUAAAUUAAUGUUAUGAGGAUAUGAUUCGGUUA | 13.9 | 67.3 | – | – |
| AUAAUUUUAUAUAUCUUAUUUAUCAGAAGGCAUAACAUGAGGAUCACCCAUGUAUAUUAUAGUUAUGAGGAUAUGAUUUAGUUA | 8.04 | 8.85 | – | – |
| AUAAUUUUAUUUUUCUAUUAUAUCAGAAGGCAUUACAUGAGGAUCACCCAUGUUUUGGAUAGUAAUGAGGAUAUGAUAUGGUUA | 11.1 | 28.2 | – | – |
| AUACAUGAGGAUCACCCAUGUAAUUAAUUAAUUAAUAAGAUCUAGGAUAUCAGCUCGUUUAGAGCUGAGAAGGAGAUCACAUGU | – | – | 23.4 | 13.1 |
| AUACAUGAGGAUCACCCAUGUUACUGGGUCUAUAUAGAACGUAGAAGGAUGUAUUUAAGAAUAACAUAGGAUAUACUUUAUAGU | 60.4 | 38.2 | – | – |
| AUACCACGAGGAUAUCGUCUAUAAUACAUGAGGAUCACCCAUGUUAUAUCUGUAAUGUUUCGAGAAGGCGUGUUUU | 17.5 | 14.2 | – | – |
| AUACUCAUGUAAGGAUAUGCAGCCGUUUCGGCUGCAGAAGGUACUAUAAUACAUGAGGAUCACCCAUGUCUUUUUAAUUUAGAC | – | – | 153 | 39.9 |
| AUACUGAGCGUAAAUUACCUGAACAUGAGGAUCACCCAUGUGGAGGAUAUUGACCUAGCAAAGCUCGAGAAGGCCACUGGGAUG | 32.3 | 18.7 | – | – |
| AUAGCUCUCUAGAAGGACCAAGCAGUAUACCAUCAGGUAUAUACGCUAGGUAGGAUAUGGGACAUGAGGAUCACCCAUGUGUAG | – | – | 53.9 | 33.9 |
